The source made the active and inactive calls. The calls are words filed in the database; no cut-off is given here.
Key:
Staphylococcus aureus = assay: Antibacterial activity against Staphylococcus aureus ATCC 6538P assessed as inhibition zone at 1 mg after 24 hrs by agar diffusion method; assay type: functional; conditions: read-out: IZ
In short: (§1)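 Agar diffusion (cup method). Each compound, 1 mg dissolved in 1 mL DMF; 100 µL of this solution was placed in cups cut in seeded agar. Plates were incubated at 37 °C for 24 h and the inhibition zone was measured.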

Pseudomonas aeruginosa = assay: Antibacterial activity against Pseudomonas aeruginosa ATCC 9027 assessed as inhibition zone at 1 mg after 24 hrs by agar diffusion method; assay type: functional; conditions: ATCC 9027, 24 h, read-out: IZ; in short: as §1
Klebsiella pneumoniae = assay: Antibacterial activity against Klebsiella pneumoniae ATCC 10032 assessed as inhibition zone at 1 mg after 24 hrs by agar diffusion method; assay type: functional; conditions: ATCC 10032, 24 h, read-out: IZ; in short: as §1
Candida albicans = assay: Antifungal activity against Candida albicans ATCC 2091 assessed as inhibition zone at 1 mg after 24 hrs by agar diffusion method; assay type: functional; conditions: ATCC 2091, 24 h, read-out: IZ
In short: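 Agar diffusion (cup) assay; Candida albicans ATCC 2091. Compound 1 mg dissolved in 1 mL DMF, 100 µL placed per cup; incubated 37 °C for 24 h; inhibition zone measured in mm.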

HCT-116 = assay: Cytotoxicity against human HCT116 cells at 10 ug/mL by MTT assay; assay type: functional, cell-based
Jejunum [1] = assay: Parasympatholytic activity in isolated rabbit jejunum assessed as decrease in nicotine-induced intestinal contraction; assay type: functional, tissue-based; conditions: Oryctolagus cuniculus
In short: (§2)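 Isolated rabbit jejunum. Compounds in distilled H2O (1.0 mg/mL stock), used at 1/1000 and 1/100 dilutions. Normal contractions recorded first. Then 0.1 mL nicotine (1/1000 dilution) or 10 gamma acetylcholine (0.1 mL of 1/10 000 dilution) added after the compound. Change in intestinal contraction recorded.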

Jejunum [2] = assay: Parasympatholytic activity in isolated rabbit jejunum assessed as decrease in 10gamma-acetylcholine induced intestinal contraction; assay type: functional, tissue-based; conditions: Oryctolagus cuniculus; in short: as §2
Heart [3] = assay: Parasympatholytic activity in isolated perfused rabbit heart assessed as decrease in nicotine-induced effect; assay type: functional, tissue-based; conditions: Oryctolagus cuniculus
In short: (§3)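 Rabbit heart perfused by modified Langendorff method. Normal contractions recorded and receptors (nicotinic, muscarinic, histaminergic, adrenergic) checked. Compound added at 1/100 dilution of 1.0 mg/mL aqueous stock. Then 0.1 mL nicotine (1/1000 dilution of 1 mL/100 mL H2O) or 10 gamma acetylcholine (0.1 mL of 1/10 000 dilution of 1 g/100 mL H2O) given; change in contraction recorded.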

Heart [4] = assay: Parasympatholytic activity in isolated perfused rabbit heart assessed as decrease in 10gamma-acetylcholine induced effect; assay type: functional, tissue-based; conditions: Oryctolagus cuniculus; in short: as §3

Compound `CCOC(=O)c1c(O)c(O)cc(Br)c1OC` [CERATINOPHENOL A] has a zone of inhibition at 1000 µg/disc (Staphylococcus aureus) of 7 mm, a zone of inhibition at 1000 µg/disc (Pseudomonas aeruginosa) of 4 mm and a zone of inhibition at 1000 µg/disc (Klebsiella pneumoniae) of 3 mm. For the same compound, the zone of inhibition at 1000 µg/disc (Candida albicans) was 2 mm and the Activity (HCT-116) was “Not toxic”.

With `N#CC(=O)NCCCOc1c(Br)cc(CCN)cc1Br` the Activity (HCT-116) was “Not toxic”.

For `NCCc1cc(Br)c(OCCCNC(=O)C(N)=O)c(Br)c1` [MOLOKA'IAKITAMIDE], the Activity (Jejunum [1]) was “Active”, the Activity (Jejunum [2]) was “Active” and the Activity (Heart [3]) was “Active”. For the same compound, the Activity (Heart [4]) was “Active”, the zone of inhibition at 1000 µg/disc (Candida albicans) was 3 mm and the Activity (HCT-116) was “Not toxic”.

For `COC1=C(Br)C[C@]2(OC=C1Br)ON=C(C(=O)NCCCOc1c(Br)cc(CCN)cc1Br)[C@@H]2O` [PSAMMAPLYSIN A], the zone of inhibition at 1000 µg/disc (Klebsiella pneumoniae) was 3 mm and the Activity (HCT-116) was “Not toxic”.

For `NCCCOc1c(Br)cc(CCN)cc1Br`, the Activity (Jejunum [1]) was “Active”, the Activity (Jejunum [2]) was “Active” and the Activity (Heart [3]) was “Active”. For the same compound, the Activity (Heart [4]) was “Active” and the Activity (HCT-116) was “Not toxic”.

With `C[N+]1=C2C=C(N)C(=O)c3[nH]cc(c32)CC1` the Activity (HCT-116) was “Not toxic”.

`NCCCOc1c(Br)cc(C(O)CN)cc1Br` (stereo not drawn) was tested, and the Activity (HCT-116) was “Not toxic”.

With `COc1c(Br)cc(O)c(O)c1C=O` the zone of inhibition at 1000 µg/disc (Klebsiella pneumoniae) was 3 mm and the Activity (HCT-116) was “Not toxic”.

Reference: ChEMBL document CHEMBL1155811, “Bioactive brominated metabolites from the Red Sea sponge Pseudoceratina arabica” (2008)
